# Bioassay records deposited in PubChem by several laboratories.
# DAGLB inhibitor – DAGLB lipase inhibitors, primary screen, biochemical, fluorescence, HTS | Diacylglycerol lipase-beta (Homo sapiens), Q8NCG7 | HEK293T DAGLB membrane lysate, EnzChek fluorogenic substrate | inhibition, % at 5.17 µM | actives 0.059% (n = 340,000); in the data active = inhibition above about 34%;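 note: 0% = enzyme with vehicle and 100% = wells lacking enzyme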
# Target sequence (Q8NCG7 whole entry, looked up): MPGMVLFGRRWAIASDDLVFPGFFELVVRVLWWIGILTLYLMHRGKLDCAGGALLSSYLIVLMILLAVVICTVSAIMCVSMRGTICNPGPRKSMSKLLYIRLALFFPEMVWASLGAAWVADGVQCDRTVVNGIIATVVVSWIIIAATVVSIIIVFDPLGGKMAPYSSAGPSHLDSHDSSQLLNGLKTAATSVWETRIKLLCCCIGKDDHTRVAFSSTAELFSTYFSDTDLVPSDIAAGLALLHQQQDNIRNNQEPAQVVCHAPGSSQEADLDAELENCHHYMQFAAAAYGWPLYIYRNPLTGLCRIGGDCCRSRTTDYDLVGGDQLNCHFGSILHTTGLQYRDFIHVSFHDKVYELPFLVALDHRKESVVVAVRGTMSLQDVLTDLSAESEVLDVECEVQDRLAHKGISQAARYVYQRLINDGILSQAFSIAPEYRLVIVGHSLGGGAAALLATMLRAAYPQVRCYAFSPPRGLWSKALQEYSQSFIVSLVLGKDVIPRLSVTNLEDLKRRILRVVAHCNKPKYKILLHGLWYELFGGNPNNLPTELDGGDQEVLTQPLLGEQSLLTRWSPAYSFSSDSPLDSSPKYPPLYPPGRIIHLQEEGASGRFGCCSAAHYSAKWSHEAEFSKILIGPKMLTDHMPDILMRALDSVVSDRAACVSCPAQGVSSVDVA
# hiPSC survival – enhancers of single-cell hiPSC survival, primary screen, ATPlite luminescence. 100% = ROCK inhibitor wells, 0% = DMSO. survival enhancement, % at 20 µM. actives 0.044% (n = 360,000). AID 602274, 2012; in the data active = survival enhancement above about 18%;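 note: cells exposed to compounds for 16 hours before the ATP read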
# Cneo AK release – Cryptococcus neoformans cell lysis inducers, primary screen, AK release luminescence, single concentration. C. neoformans lysis, adenylate kinase release luminescence, 4 h; normalised: neutral wells 0, clomiphene wells 100. AID 651654, 2012. actives 0.2% (n = 360,000). lysis activity, % at 15 µM;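 active = mean lysis activity across replicates of at least 80%, whatever share of replicates individually reach that level; inactive = mean lysis activity below 80%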
#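 Schedule: static 4 h at 37 °C with compound, 1 h detection; system: C. neoformans cells; benchmarks: Clomiphene as positive control; buffer or medium: fresh YPD medium; measure: luminescence rise reflecting yeast cell lysis; measured by: luminescent adenylate kinase detection reagent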
# rRNA inh HTS – reduced GFP signal of wild-type E. coli, primary screen, bacterial rRNA inhibitor project, GFP/RFP fluorescence, OD600, single point. GFP signal change (wild-type ribosome), % (concentration not given with the values). actives 1.6% (n = 350,000). E. coli WT GFP vs humanized-ribosome RFP mutants, 24 h; hits give low values; DMSO median 0, no signal -100;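 active = significant combined selectivity score with lowered wild-type GFP, culture density cut under 30%, mutant RFP and density less affected; inactive = any of these conditions unmet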
# SKN-1 block – suppressors of acrylamide-induced Pgst-4::GFP reporter in worms, primary screen, SKN-1 inhibitor project, whole organism, uHTS, GFP/RFP fluorescence ratio, strain VP596 | inhibition, % at 21.8 µM | AID 624304, 2012 | C. elegans VP596 Pgst-4::GFP/RFP ratio, 24 h | actives 0.49% (n = 360,000);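 active = interference check ratio from 0.5 to 1.5 plus GFP to RFP signal ratio inhibition reaching or exceeding a fixed threshold, cut at about 30% in these data, passing the limit was not always enough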
# MT1-MMP act inh – blockers of MT1-MMP proenzyme processing, primary screen, HT1080 RFP-PRO-GFP cells, GFP/RFP fluorescence. Matrix metalloproteinase-14 (Homo sapiens), P50281. GFP/RFP ratio fluorescence, overnight; percent of plate control window, DMSO zero. GFP/RFP ratio change, % at 20 µM. actives 0.061% (n = 360,000);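 active = GFP/RFP ratio change of at least 30% with cell ATP level not reduced by more than half and red fluorescence within 50% of control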
#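 Assay system: HT1080 cells carrying an RFP-PRO-GFP reporter | Dosing: Single dose of 20 µM compound, 1% DMSO final | Incubation: Cells overnight before dosing, compound overnight, 37 °C, 5% CO2 | Evaluation: GFP/RFP fluorescence ratio | Control set: DMSO and RFP-L50D-GFP cell wells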
# Numbers without * were called inactive; . = no result shown. A selection: hits, their analogues and other compounds. The true share with any hit is near 1.8%.
SMILES,DAGLB inhibitor,hiPSC survival,Cneo AK release,rRNA inh HTS,SKN-1 block,MT1-MMP act inh
COc1ccc(Cl)cc1NC(=O)Nc1cccc([N+](=O)[O-])c1C,0,1,-2,-32*,-4,-1
CN1C(=O)c2cc(NS(C)(=O)=O)ccc2OC[C@@H]2O[C@@H](CC(=O)O)CC[C@@H]21,.,.,90*,4,.,.
N#C/C(=N/Nc1ccc([N+](=O)[O-])cc1)C(=N)N1CCCCC1,23,0,.,-16,19,18
COc1cccc(-c2ccc3c(c2)[C@H]2[C@H](CCN2C(=O)Cc2ccncc2)[C@H](CO)N3C)c1,.,.,91*,1,.,.
Brc1ccccc1-n1nnc(-c2cccnc2)n1,0,-1,74,-14,32,2
Cc1cc(C(=O)Nc2cccc3c2O[C@H](CN(C)C(=O)Nc2cccc4ccccc24)[C@@H](C)CN([C@@H](C)CO)C3=O)n(C)n1,.,.,.,3,.,.
COc1ccc(NC(=O)N(C)C[C@H]2OCCCC[C@H](C)Oc3ccc(NC(=O)CCC(F)(F)F)cc3C(=O)N([C@@H](C)CO)C[C@@H]2C)cc1,.,.,0,-4,.,.
NC(=O)C1CCCN(C(=O)NC2CCCCC2)C1 (stereo not drawn),0,4,0,.,40*,1
CCOc1ccccc1N(CC(=O)Nc1ccccc1F)S(=O)(=O)c1ccccc1,-8,0,1,-19*,17,-1
Nc1ccc(C#Cc2ccccc2)cc1,2,-2,-1,.,3,-7
Cc1ccc(/C=C/C(=O)N2CCc3ccccc32)o1,0,-1,.,.,-1,-3
C[C@@H]1CN([C@H](C)CO)C(=O)c2ccccc2-c2ccccc2CO[C@@H]1CN(C)CC1CC1,.,.,.,2,.,.
O=C(/C=C/c1cccc(F)c1)Nc1cc(S(=O)(=O)N2CCOCC2)ccc1Cl,-2,-1,0,-17*,8,0
CCn1nnc(NC(=O)c2ccc([N+](=O)[O-])o2)n1,-1,-2,.,-23*,-1,6
CC(=O)N(C)C[C@H]1Oc2c(NC(=O)NC(C)C)cccc2C(=O)N(C)C[C@H]1C,.,.,.,-1,.,.
O=C(Nc1nccs1)c1ccc(-c2ccccc2Cl)o1,-2,-2,.,.,53*,5
O=c1c2ccccc2c(C=NCCCN2CCOCC2)c(O)n1Cc1ccccc1,1,3,0,.,9,-2
COc1cc(N=c2ssnc2Cl)cc(OC)c1,-5,5,-4,.,15,-10
COc1cc2ccccc2cc1C(=O)NC1CCCC1,-3,0,0,-21*,-2,2
CN(C)c1ccc2c(c1)[C@@H]1C[C@H](CC(=O)NCc3ccccc3F)O[C@H](CO)[C@@H]1O2,.,.,.,1,.,.
Oc1cc(O)cc(C=Cc2ccc(O)c(O)c2)c1,.,.,.,-29*,.,.
CCNC(=S)N/N=C/c1cccc(C)c1,1,1,.,-14*,2,-2
CC(=Cc1ccccc1)C=C1SC(=S)N(CCCC(=O)Nc2ccc(C(=O)O)cc2)C1=O,.,0,-3,-23*,0,5
OCC1(Cc2ccc(Cl)cc2)CCN(Cc2ccc3nsnc3c2)CC1,-1,-1,10,-23*,10,3
C[C@H]1CN([C@@H](C)CO)C(=O)c2cccc(NS(C)(=O)=O)c2O[C@H]1CN(C)C(=O)Nc1ccc2c(c1)OCO2,.,.,114*,3,.,.
SMILES,DAGLB inhibitor,hiPSC survival,Cneo AK release,rRNA inh HTS,SKN-1 block,MT1-MMP act inh
COc1cccc(C(=O)NCC(=O)N2CCC3(CC2)NCCc2[nH]cnc23)c1,3,2,-1,6,36*,2
C[C@H](CO)N1C[C@H](C)[C@@H](CN(C)C(=O)Nc2ccc3c(c2)OCO3)Oc2ccc(NC(=O)Nc3ccc(C(F)(F)F)cc3)cc2CC1=O,.,.,.,-4,.,.
O=C(N/N=C/c1ccncc1)c1ccccc1,-6,1,1,.,-6,-1
CCOC(=O)C1CCCN(C(=O)c2ccc3oc(CCc4ccccc4)nc3c2)C1 (stereo not drawn),0,0,-4,-29*,-5,-2
O=C(c1cccc(F)c1)N1CC2(C1)[C@@H](c1ccccc1)[C@H](CO)N2C(=O)C1CCC1,.,.,.,-1,.,.
N#Cc1ccc(-c2ccc3c(c2)[C@@H]2[C@@H](CCN2S(=O)(=O)c2cccc(F)c2)[C@H](CO)N3)cc1,.,.,-9,-9,.,.
COC(=O)c1ccc(COn2c(=O)c(C)[n+]([O-])c3ccccc32)cc1,-1,3,3,.,44*,-162
CN(C)CC(=O)N1CC[C@@H]2[C@@H](CO)N(C)c3ccc(Br)cc3[C@@H]21,.,.,5,5,.,.
C/C=C/c1ccc([C@@H]2[C@@H](C#N)N(S(=O)(=O)c3cccc(F)c3)[C@@H]2CO)cc1,.,.,109*,-2,.,.
Brc1ccc(-c2nc(-c3cccnc3)no2)o1,-5,3,0,.,52*,-6
CN(N=O)c1ccc(CC2CCc3ccccc32)cc1 (stereo not drawn),-11,4,.,-2,44*,3
CCS(=O)(=O)N1CC2(CN(C(=O)NC(C)C)[C@H](CO)c3c2c2ccc(OC)cc2n3C)C1,.,.,.,-1,.,.
CC(=O)Nc1ccc2c(c1)CC(=O)N(C)C[C@@H](C)[C@@H](CN(C)C)O2,.,.,.,1,.,.
CCCC(=O)Nc1ccc2c(c1)C(=O)N(C)C[C@@H](OC)[C@H](C)CN(C(=O)c1ccccn1)[C@@H](C)CO2,.,.,-3,-1,.,.
COC(=O)c1cc(NC(=O)CN(c2ccccc2OC)S(=O)(=O)c2ccccc2)ccc1Cl,-6,0,-3,-21*,-3,8
CCCNC(=O)N1CC2(CN(Cc3ccccn3)C2)c2c(n(C)c3cc(OC)ccc23)[C@@H]1CO,.,.,.,1,.,.
CCCCCCCCOC(=O)C[N+](C)(C)C/C=C(/C)Cl,1,5,1,-35*,0,-7
CCCCc1c(O)nc(SCC(=O)c2ccccc2)n(-c2ccccc2OC)c1=O,-3,0,11,-17,-11,-4
Cc1cc(Cl)ccc1NNC(=O)CCc1ccccc1,-8,0,.,-29*,-8,4
CN(C)S(=O)(=O)c1cccc(C(=O)Nc2ccc3c(c2)CCC3)c1,-4,0,-8,-19*,8,3
Clc1ccc2oc(SCc3cccnc3)nc2c1,-1,0,1,-20,41*,-4
